Source: PubChem (several laboratories)
MC4R antagonist: MC4R antagonists of cAMP signaling, primary screen, cell-based, TR-FRET, antagonist arm of biased-ligand search | MC4R-expressing cells, MTII-stimulated cAMP, LANCE TR-FRET | inhibition, % at 6.5 µM | 360,000 tested, 0.48% active;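 active = inhibition above its plate's cutoff, the mean of tested wells on that plate plus 3 SD, cut at about 29% in these data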
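Material – human MC4R-expressing U2OS cells · Repeats – no replicates · Detection – TR-FRET with Eu-cAMP and labeled anti-cAMP, 671 nm · Times – compound 30 min, challenge 1 h, detection 1 h · Compound – single nominal compound dose of 6.5 µM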
MC4R barr agon: MC4R agonists recruiting beta-arrestin, primary screen, cell-based, luminescence, agonist arm of biased-ligand search | AID 540308, 2011 | activation, % at 8.9 µM | U2OS MC4R beta-arrestin complementation; percent of melanotan II response, DMSO zero | 360,000 tested, 0.98% active;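 active = activation above a per-plate cutoff, the mean activation of sample wells on that plate plus 3 SD, cut at about 8% in these data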
EBI2 antag: EBI2 receptor antagonists, beta-arrestin recruitment, primary screen, cell-based, luminescence, 7a,25-OHC stimulation, uHTS; G-protein coupled receptor 183 (Homo sapiens), P32249; 7a,25-OHC stimulated; inhibition, % at 5 µM; 360,000 tested, 0.81% active; AID 651636, 2012; in the data active = inhibition above about 38%;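 note: enzyme fragment complementation signal reports receptor beta-arrestin coupling in cells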
Target sequence (P32249 whole entry, looked up, the tested form may be a part): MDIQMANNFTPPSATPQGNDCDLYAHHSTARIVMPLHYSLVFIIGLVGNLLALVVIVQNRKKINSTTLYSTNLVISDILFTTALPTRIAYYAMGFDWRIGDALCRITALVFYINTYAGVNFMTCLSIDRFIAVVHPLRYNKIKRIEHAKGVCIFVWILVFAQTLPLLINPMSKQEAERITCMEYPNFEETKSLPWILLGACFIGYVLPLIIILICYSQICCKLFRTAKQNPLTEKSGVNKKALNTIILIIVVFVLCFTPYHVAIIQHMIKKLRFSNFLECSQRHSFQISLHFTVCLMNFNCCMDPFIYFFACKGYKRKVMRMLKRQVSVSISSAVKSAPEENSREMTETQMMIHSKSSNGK
HTR2A ag: mouse Htr2a agonists via beta-arrestin recruitment, primary screen, cell-based, luminescence; 5-hydroxytryptamine receptor 2A (Mus musculus), P35363; CHO-K1 mHTR2A beta-arrestin complementation; percent of 30 µM serotonin response; activation, % at 7.6 µM; 360,000 tested, 0.66% active;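 active = activation above a run cutoff, the mean activation of all tested compounds plus 3 SD, cut at about 14% in these data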
MOR ag counter: OPRM1 agonists via beta-arrestin recruitment, confirmation, counter-screen for mouse HTR2A agonist project, cell-based, luminescence, single concentration | U2OS OPRM1 beta-arrestin PathHunter; DMSO 0%, DAMGO 9.3 µM 100% | activation, % at 9.3 µM | 2,300 tested, 5.3% active | shares compounds with HTR2A ag;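 active = mean activation above the mean of DMSO-only wells plus 3 SD, cut at about 0.5% in these data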
HTR2A ag conf: mouse HTR2A agonists, beta-arrestin recruitment, confirmation, cell-based, luminescence, CHO-K1 PathHunter, triplicate. 2,300 tested, 19% active. activation, % at 7.6 µM. DMSO 0%, 30 µM serotonin 100%. shares compounds with HTR2A ag. AID 624381, 2012;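 active = mean activation across triplicates above the hit threshold derived in the original primary screen, cut at about 15% in these data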
A number is an active result; . = inactive; / = not tested or not shown. A selection: hits, their analogues and other compounds. The true share with any hit is near 2.8%.

SMILES	MC4R antagonist	MC4R barr agon	EBI2 antag	HTR2A ag	MOR ag counter	HTR2A ag conf
COc1ccc(NC(=S)N(CCc2c(C)[nH]c3ccc(C)cc23)Cc2ccco2)cc1	.	.	.	23.3	.	.
Cc1ccc(NC(=O)Cn2nnc(C(=O)NCc3cccs3)c2N)cc1	.	.	.	.	/	/
Cc1ccc(-c2cc(C(F)(F)F)nn2-c2ccc(S(N)(=O)=O)cc2)cc1	.	8.5	.	19.7	1.1	25.3
COc1ccc(NS(=O)(=O)c2ccc3c(c2)N(C(C)=O)CCO3)c(OC)c1	.	.	.	.	/	/
CCOC(=O)C1(Cc2ccc(OC)cc2)CCN(S(C)(=O)=O)CC1	.	.	.	.	/	/
CCN(CC)C(=O)C1=C(C)N(CCCN2CCCC2=O)C(=O)C(CC(=O)NCCN2CCOCC2)C1 (configuration not stated)	.	.	.	.	/	/
CC(=O)c1nn(-c2ccc(Br)cc2)cc1C(=O)c1ccco1	.	.	.	.	/	/
CC(=O)NCCn1c(SCC#N)nc2ccccc2c1=O	.	.	.	15	.	.
NC(=O)COc1ccc2oc(=O)cc(-c3cc4ccccc4o3)c2c1	.	.	.	.	/	/
Cc1csc(NC(=O)Cc2ccccc2Cl)n1	.	.	.	.	/	/
C=CCNC(=O)c1snnc1-c1ccccc1	.	.	.	.	/	/
CC(C)c1ccc(N(CC(=O)NC(C)(C)C)C(=O)CCC(=O)Nc2nccs2)cc1	.	.	.	29	.	.
COc1ccccc1N1CC(C(=O)Nc2ccc(S(=O)(=O)N3CCCC3)cc2)CC1=O (configuration not stated)	.	.	.	.	/	/
COc1cc2[nH]c(=S)n(Cc3cccs3)c(=O)c2cc1OC	.	.	.	19.1	.	.
Cc1ccccc1-c1cc2nc(Oc3cccc(F)c3)n(C)c(=O)c2s1	.	.	.	.	/	/
CCOc1cc(-c2c(C)c(C)nc(N)c2C#N)ccc1O	.	.	.	15	.	24
O=C(Cn1ccc(=O)[nH]c1=O)Nc1nccs1	.	.	.	.	/	/
COc1cc2c(cc1OC)C(C)=NCC2	.	.	.	.	/	/
COc1ccc2nc(NC(=O)c3cc(C)oc3C)sc2c1	.	.	.	.	/	/
O=C(NCc1ccco1)c1ccc(N2CCCCC2)c([N+](=O)[O-])c1	.	.	.	.	/	/
O=C(NNC(=O)C(c1ccccc1)c1ccccc1)c1ccccc1O	.	.	.	.	/	/
COc1ccccc1N1CCN(C(=O)CSc2nc3ccccc3[nH]2)CC1	.	.	.	14.7	.	.
COc1cc(OC)cc(C(=O)NCC(=O)N2CCC(C)CC2)c1	.	.	.	28	.	.
O=c1cc(CN2CCN(c3ccc(Cl)c(Cl)c3)CC2)c2ccccc2o1	/	/	.	.	/	/
COC(=O)c1ccccc1NC(=O)N1CCN(S(=O)(=O)c2ccc(Cl)cc2)CC1	.	.	.	16.6	.	.
SMILES	MC4R antagonist	MC4R barr agon	EBI2 antag	HTR2A ag	MOR ag counter	HTR2A ag conf
Cc1ccccc1N(CC(=O)NC(C)(C)C)C(=O)CCC(=O)Nc1nccs1	.	.	.	.	/	/
CC(C)N(C)c1ncnc2c1ncn2[C@H]1CN(Cc2ccccc2)C[C@@H](CO)O1	.	.	.	.	/	/
c1ccc(COc2ccc(Nc3ncnc4nc[nH]c34)cc2)cc1	.	.	.	16.8	.	.
COc1cc(C(=O)NCCc2ccc(S(N)(=O)=O)cc2)ccc1OCc1c(C)noc1C	.	.	.	.	/	/
CC(C)N=c1scc(-c2cccs2)n1/N=C/c1ccc(O)c(O)c1O	.	.	.	14.6	1.1	17.8
COCCNC(=O)C1(C)CCN(C(=O)c2cc(C)nn2C(C)(C)C)C1 (configuration not stated)	.	.	.	.	/	/
